In brackets after ≈: the same amount, converted by molar mass.

Among the data in ChEMBL document CHEMBL2417477, “Synthesis and antibacterial activity of doxycycline neoglycosides” (J Nat Prod, 2013) are MIC, viability and Stability values, retold here.

Data set [1] concerns Staphylococcus aureus. Briefly: Antibacterial activity against tetracycline-resistant Staphylococcus aureus R2507 assessed as growth inhibition. The class given is functional.
Data set [2] relates to Escherichia coli. Briefly: Antibacterial activity against tetracycline-resistant Escherichia coli 1-849 assessed as growth inhibition. The class given is functional.
In data set [3] the test system is Escherichia coli. The data set can be described thus: Antibacterial activity against tetracycline-sensitive Escherichia coli ATCC 25922 assessed as growth inhibition. The class given is functional.
Data set [4] can be described thus: Cytotoxicity against human IMR90 cells assessed as cell viability at 10 uM after 2 days by Alamar Blue assay relative to control. The class given is cell-based. As to conditions: IMR-90 cells, read-out: Activity. The procedure, abridged: (§1)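 Resazurin (AlamarBlue) read-out of residual metabolic activity. A549 grown in DMEM/F-12 Kaighn's and IMR 90 in MEM/EBSS, both with 10% heat-inactivated FBS, penicillin/streptomycin and 2 mM L-glutamine. Seeded at 2 × 10^3 cells/well, held 24 h at 37 °C in 5% CO2, then exposed to 10 μM final for 2 days. Controls: 1.5 mM H2O2 and 10 μg/ml actinomycin D.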
(In general: The colour change of resazurin is a common sign of viable cells or microbes.)

Data set [5] is described as follows: Cytotoxicity against human A549 cells assessed as cell viability at 10 uM after 2 days by Alamar Blue assay relative to control. As to conditions: read-out: Activity. The class given is cell-based. The procedure, abridged:
as §1

Data set [6] is described as follows: Stability of the compound in DMSO at -20 degC at 3 mM after 12 months by HPLC analysis. The class given is physicochemical. The note with it: 8766 h, 3000 µM.

For the compound `C[C@H]1c2ccc(N)c(O)c2C(=O)C2=C(O)[C@]3(O)C(=O)C(C(N)=O)=C(O)[C@@H](N(C)C)[C@@H]3[C@@H](O)[C@@H]21`, the minimum inhibitory concentration (MIC) in data set [1] is 4 µg/mL (≈ 8.71 µM); in data set [2], 2 µg/mL (≈ 4.35 µM); in data set [3], 1 µg/mL (≈ 2.18 µM).

Take `CON(CC(=O)Nc1ccc2c(c1O)C(=O)C1=C(O)[C@]3(O)C(=O)C(C(N)=O)=C(O)[C@@H](N(C)C)[C@@H]3[C@@H](O)[C@@H]1[C@H]2C)[C@@H]1O[C@H](CO)[C@@H](O)[C@H](O)[C@H]1N`: the results for the viability at 48 h, 10 µM in data set [4] and in data set [5] were 102% and 95.6%, respectively. The MIC in data set [1] is 32 µg/mL (≈ 45.2 µM); in data set [2] it was 32 µg/mL (≈ 45.2 µM); in data set [3] it was 8 µg/mL (≈ 11.3 µM).

Turning to `CONCC(=O)Nc1ccc2c(c1O)C(=O)C1=C(O)[C@]3(O)C(=O)C(C(N)=O)=C(O)[C@@H](N(C)C)[C@@H]3[C@@H](O)[C@@H]1[C@H]2C`, the figures for the viability at 48 h, 10 µM in data set [4] and in data set [5] were 99.2% and 95.9%, respectively. Further, the MIC was 4 µg/mL (≈ 7.32 µM) in data set [1], 8 µg/mL (≈ 14.6 µM) in data set [2] and 4 µg/mL (≈ 7.32 µM) in data set [3].

Take `CON(CC(=O)Nc1ccc2c(c1O)C(=O)C1=C(O)[C@]3(O)C(=O)C(C(N)=O)=C(O)[C@@H](N(C)C)[C@@H]3[C@@H](O)[C@@H]1[C@H]2C)[C@H]1O[C@H](CO)[C@@H](O)[C@H](O)[C@H]1N`: in data set [6], the Stability result is recorded as “Stable”. Also, the viability at 48 h, 10 µM in data set [4] turned out to be 94.6%; in data set [5], 99.1%. For the same compound, the MIC in data set [1], in data set [2] and in data set [3] was 4 µg/mL (≈ 5.65 µM) in each case.

On to `CON(CC(=O)Nc1ccc2c(c1O)C(=O)C1=C(O)[C@]3(O)C(=O)C(C(N)=O)=C(O)[C@@H](N(C)C)[C@@H]3[C@@H](O)[C@@H]1[C@H]2C)[C@H]1CC[C@H](N(C)C)[C@@H](C)O1`, for which the viability at 48 h, 10 µM came to 101% in data set [4] and 96.9% in data set [5]. For the same compound, the minimum inhibitory concentration (MIC) in data set [1] turned out to be 16 µg/mL (≈ 23.3 µM); in data set [2], 32 µg/mL (≈ 46.5 µM); in data set [3], 4 µg/mL (≈ 5.82 µM).

In the case of `CON(CC(=O)Nc1ccc2c(c1O)C(=O)C1=C(O)[C@]3(O)C(=O)C(C(N)=O)=C(O)[C@@H](N(C)C)[C@@H]3[C@@H](O)[C@@H]1[C@H]2C)[C@@H]1O[C@H](CO)[C@@H](O)[C@H](O)[C@H]1NC(=O)C(F)(F)F`, the viability at 48 h, 10 µM in data set [4] turned out to be 109%; in data set [5], 98.7%. Further, the MIC in data set [1] is 16 µg/mL (≈ 19.9 µM); in data set [2], 32 µg/mL (≈ 39.8 µM); in data set [3], 4 µg/mL (≈ 4.98 µM).

For the compound `CON(CC(=O)Nc1ccc2c(c1O)C(=O)C1=C(O)[C@]3(O)C(=O)C(C(N)=O)=C(O)[C@@H](N(C)C)[C@@H]3[C@@H](O)[C@@H]1[C@H]2C)C1O[C@H](CO)[C@@H](O)[C@H](OC(C)C(=O)O)[C@H]1NC(C)=O` (mixture of isomers), the viability at 48 h, 10 µM in data set [4] is 104%; in data set [5], 97.7%. Besides, the MIC was found to be 16 µg/mL in data set [1], 32 µg/mL in data set [2] and 8 µg/mL in data set [3].

With `CON(CC(=O)Nc1ccc2c(c1O)C(=O)C1=C(O)[C@]3(O)C(=O)C(C(N)=O)=C(O)[C@@H](N(C)C)[C@@H]3[C@@H](O)[C@@H]1[C@H]2C)C1O[C@H](CO)[C@@H](O)[C@H](O)[C@@H]1N` (mixture of isomers), the viability at 48 h, 10 µM in data set [4] worked out at 98.9%; in data set [5], 97.1%. For the same compound, the MIC in data set [1] was 32 µg/mL; in data set [2], 32 µg/mL; in data set [3], 4 µg/mL.

Consider `CON(CC(=O)Nc1ccc2c(c1O)C(=O)C1=C(O)[C@]3(O)C(=O)C(C(N)=O)=C(O)[C@@H](N(C)C)[C@@H]3[C@@H](O)[C@@H]1[C@H]2C)C1OC[C@@H](O)[C@@H](O)[C@@H]1O` (mixture of isomers), for which the viability at 48 h, 10 µM in data set [4] came to 102%; in data set [5] it was 97.2%. Further, the MIC in data set [1] amounted to 32 µg/mL; in data set [2], 64 µg/mL; in data set [3] it was 8 µg/mL.

Turning to `CON(CC(=O)Nc1ccc2c(c1O)C(=O)C1=C(O)[C@]3(O)C(=O)C(C(N)=O)=C(O)[C@@H](N(C)C)[C@@H]3[C@@H](O)[C@@H]1[C@H]2C)C1OC[C@H](O)[C@@H]1O` (mixture of isomers), the viability at 48 h, 10 µM worked out at 99.3% in data set [4] and 98.2% in data set [5]. Moreover, the MIC was determined as 32 µg/mL in data set [1], 64 µg/mL in data set [2] and 4 µg/mL in data set [3].

As for `C=CCOC(=O)N[C@H]1C(N(CC(=O)Nc2ccc3c(c2O)C(=O)C2=C(O)[C@]4(O)C(=O)C(C(N)=O)=C(O)[C@@H](N(C)C)[C@@H]4[C@@H](O)[C@@H]2[C@H]3C)OC)O[C@H](CO)[C@@H](O)[C@@H]1O` (mixture of isomers), the viability at 48 h, 10 µM in data set [4] is 97.6%; in data set [5], 98.8%. Also, the MIC in data set [1] was 8 µg/mL; in data set [2], 16 µg/mL; in data set [3] it was 8 µg/mL.

Take `C[C@H]1c2cccc(O)c2C(=O)C2=C(O)[C@]3(O)C(=O)C(C(N)=O)=C(O)[C@@H](N(C)C)[C@@H]3[C@@H](O)[C@@H]21.O` [DOXYCYCLINE]: the results for the MIC in data set [1], in data set [2] and in data set [3] were 2 µg/mL, 8 µg/mL and 1 µg/mL, respectively.

Broadly, the MIC is the least concentration at which growth counts as inhibited.
